Reference: PubChem BioAssay AID588485 (Southern Research Specialized Biocontainment Screening …, 2011)
Values joined by “and” are separate entries in the source; they are usually repeats but may differ in a detail not shown here. Equal entries are not always repeated. Active and inactive are the calls of the source.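 Rule for the calls: active = CPE inhibition of 50% or more; inactive = the rest.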

Assays:
[1] = antiviral activity against respiratory syncytial virus – cell-based, synthesized compounds, set 14, dose response (AID 588485); conditions: HEp-2 RSV Long CPE inhibition, luminescence viability; at 50 µM (top of the series)
Summary of the method: (§1)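 Incubation – 6 days at 37 °C · Assay system – RSV Long-infected HEp-2 cells · Technique – luminescence-based measurement of virus-induced cytopathic effect · Dosing – 8-point twofold dilution series, 0.39 to 50 µM final, 0.5% DMSO · Controls – uninfected cell-only wells and infected virus control wells · Replication – each dose tested in triplicate · Also added – RSV Long, MOI 0.45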

[2] = system: HEp-2 RSV Long CPE inhibition, luminescence viability; assay: as above
Summary of the method: as §1

| SMILES | CPE inhibition [1] | IC50 [2] [nM] |
| --- | --- | --- |
| O=C(O)c1ccc(Cn2c(=O)n(Cc3ccc(C(=O)NCC4COC4)cc3)c(=O)c3ccccc32)cc1 | 0.24% (inactive) and 0.09% (inactive) | – |
| CC(C)c1ccc(Cn2c(=O)n(Cc3ccc(C(=O)NCc4ccco4)cc3)c(=O)c3ccccc32)cc1 | – | 1350 |
| CN(C)c1ccc(Cn2c(=O)n(Cc3ccc(C(=O)NCC4COC4)cc3)c(=O)c3ccccc32)cc1 | – | 1250 |
| COCCCNC(=O)c1ccc(Cn2c(=O)c3ccccc3n(Cc3ccc([N+](=O)[O-])cc3)c2=O)cc1 | – | 460 |
